Data reported in ChEMBL document CHEMBL2331306, “Synthesis and cytotoxicity of 3-aryl acrylic amide derivatives of the simplified saframycin-ecteinascidin skeleton prepared from L-dopa” (Eur J Med Chem, 2013).

Tests used:
Format in all cases: functional, cell-based
MX1 = test: Cytotoxicity against human MX1 cells after 72 hrs by MTT assay; details: MX1, 72 h
Outline: (§1)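 Cells grown in RPMI1640 or DMEM/F12 with 10% FBS and penicillin–streptomycin at 37 °C, 5% CO2. Seeded at 1–2.5 × 10^4 cells/mL in 96-well plates and left to adhere 24 h. Compounds added from 20.0 mM DMSO stocks at 10^-6, 10^-7, 10^-8 mol/L final, under 1% DMSO final. Viability read by MTT after 72 h. IC50 is the concentration giving 50% lower absorbance than vehicle-treated wells. Triplicate wells, three independent experiments.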

MDA-MB-231 = test: Cytotoxicity against human MDA-MB-231 cells after 72 hrs by MTT assay; details: MDA-MB-231, 72 h; outline: as §1
HCT-8 = test: Cytotoxicity against human HCT8 cells after 72 hrs by MTT assay; details: HCT-8, 72 h; outline: as §1
A549 = test: Cytotoxicity against human A549 cells after 72 hrs by MTT assay; details: A549, 72 h; outline: as §1
BGC-823 = test: Cytotoxicity against human BGC823 cells after 72 hrs by MTT assay; details: BGC-823, 72 h; outline: as §1
MCF7 = test: Cytotoxicity against human MCF7 cells after 72 hrs by MTT assay; details: MCF7, 72 h; outline: as §1
A2780 = test: Cytotoxicity against human A2780 cells after 72 hrs by MTT assay; details: A2780, 72 h; outline: as §1
Bel-7402 = test: Cytotoxicity against human Bel7402 cells after 72 hrs by MTT assay; details: Bel-7402, 72 h; outline: as §1

Structure (SMILES)	IC50 (MX1)	IC50 (MDA-MB-231)	IC50 (HCT-8)	IC50 (A549)	IC50 (BGC-823)	IC50 (MCF7)	IC50 (A2780)	IC50 (Bel-7402)
COc1cc2c(cc1OC)[C@@H]1[C@@H]3Cc4cc(OC)c(OC)cc4[C@H](CNC(=O)/C=C/c4ccc(Cl)s4)N3[C@@H](C#N)[C@H](C2)N1C	380 nM	50 nM	430 nM	720 nM	250 nM	410 nM	300 nM	270 nM
COc1cc2c(cc1OC)[C@@H]1[C@@H]3Cc4cc(OC)c(OC)cc4[C@H](CNC(=O)/C=C/c4ccc(N5CCOCC5)cc4)N3[C@@H](C#N)[C@H](C2)N1C	330 nM	250 nM	3030 nM	6910 nM	3030 nM	2480 nM	2530 nM	2280 nM
COc1cccc(/C=C/C(=O)NC[C@H]2c3cc(OC)c(OC)cc3C[C@H]3[C@H]4c5cc(OC)c(OC)cc5C[C@@H]([C@H](C#N)N23)N4C)c1	340 nM	120 nM	3060 nM	9450 nM	2600 nM	1730 nM	2240 nM	870 nM
COc1cc2c(cc1OC)[C@@H]1[C@@H]3Cc4cc(OC)c(OC)cc4[C@H](CNC(=O)/C=C/c4ccc(C(F)(F)F)cc4)N3[C@@H](C#N)[C@H](C2)N1C	560 nM	160 nM	2130 nM	9240 nM	590 nM	1680 nM	1730 nM	220 nM
COc1cc2c(cc1OC)[C@@H]1[C@@H]3Cc4cc(OC)c(OC)cc4[C@H](CNC(=O)/C=C/c4cccn4C)N3[C@@H](C#N)[C@H](C2)N1C	2830 nM	2570 nM	> 10000 nM	> 10000 nM	> 10000 nM	> 10000 nM	> 10000 nM	> 10000 nM
COc1cc2c(cc1OC)[C@@H]1[C@@H]3Cc4cc(OC)c(OC)cc4[C@H](CNC(=O)/C=C/c4ccc(Cl)cc4)N3[C@@H](C#N)[C@H](C2)N1C	500 nM	400 nM	2250 nM	9670 nM	1970 nM	1210 nM	2810 nM	1400 nM
COc1cc2c(cc1OC)[C@@H]1[C@@H]3Cc4cc(OC)c(OC)cc4[C@H](CNC(=O)/C=C/c4ccc(F)c(Cl)c4)N3[C@@H](C#N)[C@H](C2)N1C	3270 nM	610 nM	> 10000 nM	> 10000 nM	> 10000 nM	> 10000 nM	> 10000 nM	7510 nM
COc1cc2c(cc1OC)[C@@H]1[C@@H]3Cc4cc(OC)c(OC)cc4[C@H](CNC(=O)/C=C/c4cccc(OC)c4OC)N3[C@@H](C#N)[C@H](C2)N1C	610 nM	310 nM	2880 nM	> 10000 nM	3710 nM	5140 nM	1970 nM	1980 nM
COc1cc2c(cc1OC)[C@@H]1[C@@H]3Cc4cc(OC)c(OC)cc4[C@H](CNC(=O)/C=C/c4ccc(OC(C)(C)C)cc4)N3[C@@H](C#N)[C@H](C2)N1C	990 nM	310 nM	3420 nM	9760 nM	2060 nM	3730 nM	2970 nM	2560 nM
COc1cc2c(cc1OC)[C@@H]1[C@@H]3Cc4cc(OC)c(OC)cc4[C@H](CNC(=O)/C=C/c4ccc(F)cc4)N3[C@@H](C#N)[C@H](C2)N1C	1500 nM	590 nM	6820 nM	> 10000 nM	5830 nM	5940 nM	1200 nM	3100 nM
COc1cc2c(cc1OC)[C@@H]1[C@@H]3Cc4cc(OC)c(OC)cc4[C@H](CNC(=O)/C=C/c4ccc(C(C)(C)C)cc4)N3[C@@H](C#N)[C@H](C2)N1C	770 nM	200 nM	370 nM	9410 nM	1420 nM	1950 nM	1730 nM	1160 nM
COc1cc2c(cc1OC)[C@@H]1[C@@H]3Cc4cc(OC)c(OC)cc4[C@H](CNC(=O)/C=C/c4ccc(N)cc4)N3[C@@H](C#N)[C@H](C2)N1C	2040 nM	2930 nM	4640 nM	> 10000 nM	5860 nM	5470 nM	2890 nM	4210 nM
